Assay results as given in ChEMBL document CHEMBL3425441 (J Med Chem, 2015).

Key:
[1] = Cytotoxicity against human U937 cells assessed as cell death after 72 hrs by sulforhodamine B assay; conditions: U-937, 72 h
[2] = Metabolic stability in rat liver microsomes at 10 uM after 3 hrs by LC/MS analysis; type: ADME; conditions: read-out: Stability
Serum [3] = assay: Drug uptake in C57/BL6 mouse serum at 25 mg/kg, iv measured after 5 to 6 hrs by LC/MS/MS analysis; type: ADME, organism-based; set-up: dose 25 mg/kg, route intravenous; conditions: in vivo
How it was run: (§1)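 Mouse PK: C57/BL6 mice, n = 2 per cohort per time point, 25 mg/kg given by tail vein injection or oral gavage; formulated at 5 mg/mL in 200 mg/mL HPβCD, pH 5.5. Mice sacrificed at set times, blood collected, EDTA plasma frozen at -80°C. Levels measured by LC/MS/MS (Polar-RP column, formic acid/methanol gradient, negative ESI) against an internal standard.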

Mus musculus [4] = assay: Toxicity in C57BL/6 mouse at 200 mg/kg, ip measured over 24 hrs; type: organism-based; set-up: dose 200 mg/kg, route intraperitoneal; conditions: in vivo
How it was run: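 Tolerability: C57BL/6 mice aged 8-10 weeks, n = 3 per cohort, given a single 200 mg/kg i.p. dose formulated at 5 mg/mL in 200 mg/mL HPβCD, pH 5.5. Signs classed as excitatory or depressive and graded mild to severe.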

[5] = Metal chelating activity of the compound assessed as zinc complex formation after 5 mins by EGTA fluorescence titration Assay; type: physicochemical
[6] = target: T1, Caspase-3/Caspase-7 (Homo sapiens) (UniProt P42574+P55210); assay: Activation of Caspase 3/7 in human U937 cells assessed as cleavage of Ac-DEVD-AFC at 30 uM after 16 hrs by fluorescence assay relative to control; type: cell-based; conditions: U-937
T1 sequence (P42574 whole entry, looked up): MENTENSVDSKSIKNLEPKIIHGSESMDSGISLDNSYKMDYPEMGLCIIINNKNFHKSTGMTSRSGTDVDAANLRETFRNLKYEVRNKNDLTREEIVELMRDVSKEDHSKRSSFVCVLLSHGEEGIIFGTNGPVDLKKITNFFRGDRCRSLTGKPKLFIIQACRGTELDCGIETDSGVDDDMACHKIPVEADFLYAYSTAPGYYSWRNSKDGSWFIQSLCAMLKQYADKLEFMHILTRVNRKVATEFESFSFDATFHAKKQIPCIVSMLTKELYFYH
T1 sequence (P55210 whole entry, looked up): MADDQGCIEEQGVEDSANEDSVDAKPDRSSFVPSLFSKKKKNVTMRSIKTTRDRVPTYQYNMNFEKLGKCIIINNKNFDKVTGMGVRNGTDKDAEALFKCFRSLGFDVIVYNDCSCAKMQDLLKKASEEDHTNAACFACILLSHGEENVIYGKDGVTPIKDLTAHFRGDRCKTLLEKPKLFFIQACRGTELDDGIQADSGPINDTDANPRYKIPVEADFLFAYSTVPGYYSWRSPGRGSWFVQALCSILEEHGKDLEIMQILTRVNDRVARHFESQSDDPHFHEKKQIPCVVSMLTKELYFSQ

Serum [7] = assay: Drug uptake in C57/BL6 mouse serum at 25 mg/kg, iv measured after 8 hrs by LC/MS/MS analysis; type: ADME, organism-based; set-up: dose 25 mg/kg, route intravenous; conditions: in vivo; how it was run: as §1
U-937 [8] = assay: Induction of apoptosis in human U937 cells assessed as early apoptotic cells at 50 uM after 12 hrs by annexin V-FITC/propidium iodide staining-based flow cytometric analysis (reference value: 2%); type: functional
U-937 [9] = assay: Induction of apoptosis in human U937 cells assessed as late apoptotic cells at 50 uM after 12 hrs by annexin V-FITC/propidium iodide staining-based flow cytometric analysis (reference value: 2%); type: functional
U-937 [10] = assay: Induction of apoptosis in human U937 cells assessed as necrotic cells at 50 uM after 12 hrs by annexin V-FITC/propidium iodide staining-based flow cytometric analysis relative to control; type: functional
U-937 [11] = assay: Induction of apoptosis in human U937 cells assessed as viable cells at 50 uM after 12 hrs by annexin V-FITC/propidium iodide staining-based flow cytometric analysis (reference value: 96%); type: functional; conditions: U-937, 12 h, read-out: Activity
Jurkat = assay: Cytotoxicity against human Jurkat cells assessed as cell death after 72 hrs by sulforhodamine B assay; type: functional, cell-based
How it was run: (§2)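 Jurkat plated at 25,000 cells/well; GL-1 and EL4 at 15,000 cells/well. Nine half-log doses, 0.01–100 µM, in triplicate. SRB staining after TCA fixation, absorbance 510 nm. Percent death normalized to a positive death control (100%) and DMSO (0%). Logistic fit gives IC50, mean of three experiments ± s.e.m.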

[12] = Cytotoxicity against dog GL1 cells assessed as cell death after 72 hrs by sulforhodamine B assay; type: functional, cell-based; conditions: Canis lupus familiaris; how it was run: as §2
[13] = Cytotoxicity against dog OSW cells assessed as cell death after 72 hrs by sulforhodamine B assay; type: functional, cell-based; conditions: Canis lupus familiaris
EL4 = assay: Cytotoxicity against mouse EL4 cells assessed as cell death after 72 hrs by sulforhodamine B assay; type: functional, cell-based; conditions: EL4, 72 h; how it was run: as §2
Mus musculus [14] = assay: Elimination half life in C57/BL6 mouse at 25 mg/kg, iv and po by LC/MS/MS analysis; type: ADME, organism-based; set-up: dose 25 mg/kg, route oral; conditions: in vivo
[15] = AUC in C57/BL6 mouse at 25 mg/kg, iv by LC/MS/MS analysis; type: ADME, organism-based; set-up: dose 25 mg/kg, route intravenous; conditions: plasma
[16] = AUC in C57/BL6 mouse at 25 mg/kg, po by LC/MS/MS analysis; type: ADME, organism-based; set-up: dose 25 mg/kg, route oral; conditions: plasma
[17] = Oral bioavailability in C57/BL6 mouse at 25 mg/kg by LC/MS/MS analysis; type: ADME, organism-based; conditions: in vivo
Liver microsome = assay: Drug metabolism in rat liver microsomes assessed as formation of N-dealkylated, dihydroxylated and multiple monooxygenated products at 10 uM after 3 hrs by LC/MS analysis; type: ADME
[18] = Elimination half life in dog at 1 mg/kg, iv; type: ADME, organism-based, Canis lupus familiaris; set-up: dose 1 mg/kg, route intravenous; conditions: in vivo, read-out: beta t1/2 (converted)
[19] = target: T1, Caspase-3/Caspase-7 (Homo sapiens); assay: Activation of Caspase 3/7 in human U937 cells assessed as cleavage of Ac-DEVD-AFC at 1 uM after 16 hrs by fluorescence assay relative to control; type: cell-based; conditions: U-937
How it was run: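 U-937 cells, 50,000/well in phenol red-free RPMI-1640 with 10% FBS, preincubated 15 h at 37°C. Compound added from a 3x solution in media and tested in six wells. Lysis/caspase buffer contains 20 µM Ac-DEVD-AFC. […] 16 h slopes normalized to 0 h (0%) and staurosporine 16 h (100%).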

Compound	IC50 [1]	remaining at 3 h, 10 µM [2]	other results
CCCc1cc(F)cc(/C=N/NC(=O)CN2CCN(C(=O)c3ccccc3)CC2)c1O	12.3 µM	86%	
C=CCc1cc(F)cc(/C=N/NC(=O)CN2CCN(C(=O)c3ccc(C(F)(F)F)cc3)CC2)c1O		90%	
C=CCc1cc(F)cc(/C=N/NC(=O)CN2CCN(Cc3ccc(F)cc3)CC2)c1O	10.3 µM	57%	
C=CCc1cccc(/C=N/NC(=O)CN2CCN(Cc3ccc(S(N)(=O)=O)cc3)CC2)c1O		84%	Drug uptake (Serum [3]): Not Active
O=C(CN1CCN(C(=O)c2ccc(C(F)(F)F)cc2)CC1)N/N=C/c1cc(F)ccc1O	8.7 µM	87%	Activity (Mus musculus [4]): Non-toxic
O=C(CN1CCN(Cc2ccccc2)CC1)N/N=C/c1ccccc1			Kd [5]: > 1000 µM; Activity [6]: 3%
C=CCc1cccc(/C=N/NC(=O)CN2CCN(Cc3ccc(C(F)(F)F)cc3)CC2)c1O		16%	
O=C(CN1CCN(C(=O)c2ccc(F)cc2)CC1)N/N=C/c1cc(F)ccc1O	15.3 µM	86%	
CCCc1cc(F)cc(/C=N/NC(=O)CN2CCN(Cc3ccc(F)cc3)CC2)c1O	7.5 µM	48%	
O=C(CN1CCN(Cc2ccccc2)CC1)N/N=C/c1cc(F)ccc1O	17 µM	64%	
C=CCc1cc(F)cc(/C=N/NC(=O)CN2CCN(Cc3ccc(C#N)cc3)CC2)c1O	12.7 µM	65%	
CCCc1cccc(/C=N/NC(=O)CN2CCN(C(=O)c3ccc(F)cc3)CC2)c1O	7.3 µM	69%	
CCCc1cc(F)cc(/C=N/NC(=O)CN2CCN(Cc3ccc(C#N)cc3)CC2)c1O	11.2 µM	49%	
CCCc1cc(F)cc(/C=N/NC(=O)CN2CCN(C(=O)c3ccc(C#N)cc3)CC2)c1O		66%	Drug uptake (Serum [7]): Active
O=C(CN1CCN(Cc2ccc(C(F)(F)F)cc2)CC1)N/N=C/c1cc(F)ccc1O	4.7 µM	30%	
CCCc1cc(F)cc(/C=N/NC(=O)CN2CCN(C(=O)c3ccc(C(F)(F)F)cc3)CC2)c1O		64%	
C=CCc1cccc(/C=N/NC(=O)CN2CCN(Cc3ccc(F)cc3)CC2)c1O	11.1 µM	31%	
CCCc1cc(F)cc(/C=N/NC(=O)CN2CCN(Cc3ccccc3)CC2)c1O	8.9 µM	49%	
C=CCc1cc(F)cc(/C=N/NC(=O)CN2CCN(Cc3ccc(S(N)(=O)=O)cc3)CC2)c1O		89%	
CCCc1cccc(/C=N/NC(=O)CN2CCN(Cc3ccccc3)CC2)c1O	9.6 µM	30%	
CCCc1cccc(/C=N/NC(=O)CN2CCN(C(=O)c3ccc(C(F)(F)F)cc3)CC2)c1O		64%	
C=CCc1cc(F)cc(/C=N/NC(=O)CN2CCN(C(=O)c3ccc(C#N)cc3)CC2)c1O		95%	Drug uptake (Serum [7]): Active

Compound	IC50 [1]	remaining at 3 h, 10 µM [2]	other results
CCCc1cccc(/C=N/NC(=O)CN2CCN(Cc3ccc(C#N)cc3)CC2)c1O	9 µM	30%	
CCCc1cccc(/C=N/NC(=O)CN2CCN(C(=O)c3ccc(C#N)cc3)CC2)c1O	12.8 µM	61%	
N#Cc1ccc(C(=O)N2CCN(CC(=O)N/N=C/c3cc(F)ccc3O)CC2)cc1	15.3 µM	88%	
C=CCc1cccc(/C=N/NC(=O)CN2CCN(Cc3ccc(C#N)cc3)CC2)c1O	13.7 µM	48%	
C=CCc1cc(F)cc(/C=N/NC(=O)CN2CCN(Cc3ccc(C(F)(F)F)cc3)CC2)c1O		49%	
C=CCc1cc(F)cc(/C=N/NC(=O)CN2CCN(C(=O)c3ccccc3)CC2)c1O	8.6 µM	93%	Activity (Mus musculus [4]): Non-toxic; Kd [5]: 0.00107 µM; Activity [6]: 67%; Activity (U-937 [8]): 20%; Activity (U-937 [9]): 19%; Activity (U-937 [10]): 7%; viability at 50 µM (U-937 [11]): 54%; IC50 (Jurkat): 4.1 µM; IC50 [12]: 3.4 µM; IC50 [13]: 10 µM; IC50 (EL4): 7.3 µM; Drug uptake (Serum [7]): Active; beta t1/2 (Mus musculus [14]): 2.008 h; AUC [15]: 4850 ng·h/mL; AUC [16]: 428 ng·h/mL; bioavailability [17]: 8.5%
C=CCc1cccc(/C=N/NC(=O)CN2CCN(C(=O)c3ccc(C#N)cc3)CC2)c1O	13.1 µM	90%	
C=CCc1cccc(/C=N/NC(=O)CN2CCN(C(=O)c3ccc(C(F)(F)F)cc3)CC2)c1O		85%	
C=CCc1cccc(/C=N/NC(=O)CN2CCN(C(=O)c3ccc(F)cc3)CC2)c1O	10.2 µM	86%	Activity (Mus musculus [4]): Non-toxic; Kd [5]: 0.00146 µM; Activity [6]: 64%; Activity (U-937 [8]): 27%; Activity (U-937 [9]): 22%; Activity (U-937 [10]): 2%; viability at 50 µM (U-937 [11]): 49%; IC50 (Jurkat): 4 µM; IC50 [12]: 3 µM; IC50 [13]: 9.3 µM; IC50 (EL4): 6.5 µM; Drug uptake (Serum [7]): Active; beta t1/2 (Mus musculus [14]): 1.49 h; AUC [15]: 6040 ng·h/mL; AUC [16]: 1540 ng·h/mL; bioavailability [17]: 25.6%
C=CCc1cc(F)cc(/C=N/NC(=O)CN2CCN(C(=O)c3ccc(F)cc3)CC2)c1O	8.5 µM	92%	Activity (Mus musculus [4]): Toxic
CCCc1cc(F)cc(/C=N/NC(=O)CN2CCN(Cc3ccc(C(F)(F)F)cc3)CC2)c1O		40%	
CCCc1cc(F)cc(/C=N/NC(=O)CN2CCN(Cc3ccc(S(N)(=O)=O)cc3)CC2)c1O		62%	
O=C(CN1CCN(C(=O)c2ccccc2)CC1)N/N=C/c1cc(F)ccc1O	15.7 µM	88%	
C=CCc1cccc(/C=N/NC(=O)CN2CCN(C(=O)c3ccccc3)CC2)c1O	12.1 µM	89%	
C=CCc1cc(F)cc(/C=N/NC(=O)CN2CCN(Cc3ccccc3)CC2)c1O	9.5 µM	56%	
CCCc1cccc(/C=N/NC(=O)CN2CCN(Cc3ccc(C(F)(F)F)cc3)CC2)c1O		15%	
CCCc1cc(F)cc(/C=N/NC(=O)CN2CCN(C(=O)c3ccc(F)cc3)CC2)c1O	7.5 µM	67%	Activity (Mus musculus [4]): Toxic
CCCc1cccc(/C=N/NC(=O)CN2CCN(Cc3ccc(S(N)(=O)=O)cc3)CC2)c1O		61%	
CCCc1cccc(/C=N/NC(=O)CN2CCN(C(=O)c3ccccc3)CC2)c1O	9.4 µM	71%	
C=CCc1cccc(/C=N/NC(=O)CN2CCN(Cc3ccccc3)CC2)c1O [PAC-1]	10.2 µM	38%	Drug metabolism (Liver microsome): metabolite_detected; Activity (Mus musculus [4]): Toxic; half-life [18]: 2.1 h; Kd [5]: 0.00128 µM; Activity [6]: 87%; Activity (U-937 [8]): 22%; Activity (U-937 [9]): 19%; Activity (U-937 [10]): 5%; viability at 50 µM (U-937 [11]): 54%; IC50 (Jurkat): 4.4 µM; IC50 [12]: 3 µM; IC50 [13]: 10 µM; IC50 (EL4): 6.5 µM; Drug uptake (Serum [3]): Not Active; beta t1/2 (Mus musculus [14]): 0.41 h; AUC [15]: 3510 ng·h/mL; AUC [16]: 527 ng·h/mL; bioavailability [17]: 15.1%
CN[C@@H]1C[C@H]2O[C@@](C)([C@@H]1OC)n1c3ccccc3c3c4c(c5c6ccccc6n2c5c31)C(=O)NC4			Activity [19]: 100%
CCCc1cccc(/C=N/NC(=O)CN2CCN(Cc3ccc(F)cc3)CC2)c1O	10 µM	24%	
